Sampled rows, rich in hits. Any-hit rate of the full collection: about 1.5%.
MLL AF4-AF9 inh: inhibitors of human MLL-AF4/AF9 interaction | AlphaScreen, biotin-AF4 peptide binding to FLAG-AF9 | P42568 | 350,000 compounds, 0.47% hits | inhibition, % at 10 µM;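 active means every replicate reaching a set inhibition limit, whatever the replicate mean, cut at about 25% in these data; inconclusive means mean inhibition reaches that limit but some replicates miss it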;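 further: 0% = plate neutral control median and 100% = total signal loss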
RAD54 branch: blocks human RAD54 Holliday junction branch migration | Q92698 | FAM/BHQ fluorescence | inhibition, % at 10.4 µM | AID 602329 | 360,000 compounds, 0.14% hits;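 active means mean normalized replicate activity at least 40 and at least half of replicates scoring 40 or more; inconclusive means only one of the two criteria met; inactive means mean below 40 and under half of replicates reaching 40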;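 further: 0% = median of neutral control wells and 100% = median of positive control wells; inhibitors cause a drop in the FAM fluorescence signal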
dFosB act: enhances mouse delta FosB homodimer DNA binding. P13346. purified delta FosB, TAMRA-CDK5 oligo fluorescence polarization; percent of positive-control signal above neutral wells. activation, % at 25 µM. 340,000 compounds, 0.99% hits. AID 493131;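 active means mean activation above about 17%, with every replicate also reaching it, limit read from the data, passing the limit was not always enough; inconclusive means only one of the two conditions met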
Target sequence (P13346 whole entry, looked up): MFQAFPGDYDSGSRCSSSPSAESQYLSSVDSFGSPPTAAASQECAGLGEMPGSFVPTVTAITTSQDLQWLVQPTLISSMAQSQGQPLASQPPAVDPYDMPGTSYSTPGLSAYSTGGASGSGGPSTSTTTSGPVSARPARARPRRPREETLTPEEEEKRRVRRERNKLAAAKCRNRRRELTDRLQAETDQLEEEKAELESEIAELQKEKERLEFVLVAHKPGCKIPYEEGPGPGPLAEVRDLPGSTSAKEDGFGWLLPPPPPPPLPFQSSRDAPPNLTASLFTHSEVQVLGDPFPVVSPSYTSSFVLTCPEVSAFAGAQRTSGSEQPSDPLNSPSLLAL
S100A4 inh HTS: inhibitors of human S100A4 binding to myosin IIA peptide; P26447; S100A4/TAMRA-MyoIIA peptide fluorescence polarization; inhibition, % at 10.7 µM; 360,000 compounds, 0.14% hits; AID 652163;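 active means mean inhibition of at least 70% across replicates, with every replicate also reaching that level; inconclusive means mean inhibition reaches 70% but some replicates fall short; inactive means mean inhibition below 70%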
Target sequence (P26447 whole entry, looked up): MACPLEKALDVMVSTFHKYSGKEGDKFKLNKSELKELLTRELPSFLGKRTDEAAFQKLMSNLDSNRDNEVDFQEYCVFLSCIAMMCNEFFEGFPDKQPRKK
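assay system = human S100A4 monomer with TAMRA-labelled myosin IIA peptide | also added = labelled myosin peptide probe, 5 nM | incubation = 5 min between mix addition and reading | control set = DMSO and TFP controls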
RAD52 anneal inh: RAD52 (human) annealing inhibition. P43351. recombinant RAD52 DNA annealing, FRET fluorescence. inhibition, % at 18.7 µM. 360,000 compounds, 0.46% hits;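 active means every replicate showing at least 50% inhibition; inconclusive means mean inhibition at least 50% but not in every replicate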
DNA binder FP: DNA binding artifact in RAD52 counter-screen; Salmon sperm DNA/acridine orange FP displacement; AC50, µM; shares compounds with RAD52 anneal inh; AID 652128; 1,000 compounds, 8% hits;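 active means fitted half-maximal concentration for signal loss at or below twice the highest dose tested, in every separate run, actives reach about 64 µM in these data; inconclusive means runs disagree, or flat partial signal loss, or poor fit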
* marks the source's active call; other numbers are inactive results.

Cc1cccc(S(=O)(=O)N[C@H]2CC[C@@H](CCNC(=O)c3cnccn3)O[C@H]2CO)c1 was read as MLL AF4-AF9 inh -1, RAD54 branch -5, S100A4 inh HTS 19 and RAD52 anneal inh -13.
CN1CCC(N(C)C(=O)/C=C/c2cn(-c3ccccc3)nc2-c2cccs2)CC1 was read as MLL AF4-AF9 inh 19, dFosB act -24, S100A4 inh HTS -5, RAD52 anneal inh 71* and DNA binder FP inactive.
Cc1cc(Nc2cccc(Cl)c2)c2ccccc2n1 was read as MLL AF4-AF9 inh -1, RAD54 branch 12, dFosB act -13, S100A4 inh HTS 0 and RAD52 anneal inh -13.
Screening O=C(NCCCN1CCCC1)c1ccc2c(c1)N(Cc1cccc(Cl)c1)C(=O)c1ccccc1S2=O (stereo unspecified) returned MLL AF4-AF9 inh 7, RAD54 branch 4, dFosB act 14, S100A4 inh HTS -4, RAD52 anneal inh 67* and DNA binder FP inactive.
`CO[C@H]1CN(C)C(=O)c2cc(NC(=O)Nc3ccc(Cl)cc3)ccc2OC[C@H](C)NC[C@@H]1C` gave RAD54 branch 6 and RAD52 anneal inh 21.
Screening O=C(Cc1ccccc1)N1CC(=O)N2[C@H](C1)[C@@H](c1ccc(-c3cccc(F)c3)cc1)[C@@H]2CO returned MLL AF4-AF9 inh -8, S100A4 inh HTS 5 and RAD52 anneal inh -15.
Screening NC(N)=Nc1cc2ccccc2c2ccccc12 returned MLL AF4-AF9 inh 5, S100A4 inh HTS 2, RAD52 anneal inh 56* and DNA binder FP inactive.
CN1CCN(CCCNC(=O)c2cc3c(=O)n(C)c4ccccc4c3s2)CC1 was read as MLL AF4-AF9 inh -4, RAD54 branch 63*, dFosB act -10, S100A4 inh HTS -1, RAD52 anneal inh 62* and DNA binder FP inactive.
CCSc1ccc2c(c1)N(CCCN1CCN(C)CC1)c1ccccc1S2 was read as MLL AF4-AF9 inh 65*, RAD54 branch 26, dFosB act 8, S100A4 inh HTS -3, RAD52 anneal inh 63* and DNA binder FP inactive.
COCC(=O)N(C)C[C@H]1Oc2ncc(C3=CCCCC3)cc2C(=O)N([C@@H](C)CO)C[C@H]1C was read as MLL AF4-AF9 inh -8, RAD54 branch 3, S100A4 inh HTS -1 and RAD52 anneal inh -3.
`CC(=O)c1cccc(Nc2cc(C)nc3c(C)cccc23)c1` gave MLL AF4-AF9 inh 0, dFosB act 1, S100A4 inh HTS 0, RAD52 anneal inh 50* and DNA binder FP inactive.
Screening CO[C@@H]1CN(C)C(=O)c2ccc(NC(=O)Nc3cccc(Cl)c3)cc2OC[C@H](C)NC[C@@H]1C returned MLL AF4-AF9 inh 8, RAD54 branch -4, S100A4 inh HTS 11 and RAD52 anneal inh 28.
For Cc1cc(C(=O)CSc2nnc(-c3ccc(OC(F)F)cc3)o2)c(C)n1Cc1cccs1 the results were RAD54 branch -5 and dFosB act inconclusive.
Screening CC[N+](CC)(CC)CCCCOc1ccc2c(c1)C(=O)c1cc(OCCCC[N+](CC)(CC)CC)ccc1-2 returned MLL AF4-AF9 inh 0, RAD54 branch 99*, dFosB act 55*, S100A4 inh HTS 2, RAD52 anneal inh 102* and DNA binder FP 21µM*.
`Cc1cccc(NC(=O)c2cc(-c3cc(C)c(C)cc3O)n[nH]2)c1` gave MLL AF4-AF9 inh -11, RAD54 branch -10, dFosB act -5, S100A4 inh HTS -3 and RAD52 anneal inh -2.
For NS(=O)(=O)c1ccc2nc(NC(=O)c3ccc4ncsc4c3)sc2c1 the results were RAD54 branch 4 and dFosB act 16.
For COc1cccc(S(=O)(=O)N2[C@@H]3CNC[C@H]2C3c2ccc(/C=C/c3ccccc3)cc2)c1 (stereo partly specified) the results were MLL AF4-AF9 inh -7, S100A4 inh HTS -17 and RAD52 anneal inh 48.

Compound activity as filed in PubChem BioAssay.
